Test system: MS2 coat protein
Assay: apparent Kd, MS2 coat protein; higher = weaker binding; RNA-MaP array
Outline: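 Binding of fluorescently labeled MS2 coat protein, at 1.5 nM to 3 μM and room temperature, was measured with or without input ligand on designed RNAs transcribed on an Illumina sequencing chip from sequenced DNA templates. Apparent Kd was defined as the median of per-cluster binding-curve fits. No design measured on fewer than 10 clusters was kept.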

[1] = designed as: OFF switch for flavin mononucleotide, no ligand
[2] = ligand present: flavin mononucleotide, designed as: OFF switch for flavin mononucleotide
[3] = designed as: ON switch for tryptophan, no ligand
[4] = ligand present: tryptophan, designed as: ON switch for tryptophan
[5] = designed as: ON switch for flavin mononucleotide, no ligand
[6] = ligand present: flavin mononucleotide, designed as: ON switch for flavin mononucleotide
[7] = designed as: OFF switch for tryptophan, no ligand
[8] = ligand present: tryptophan, designed as: OFF switch for tryptophan

Sequence | apparent Kd [1] [nM] | apparent Kd [2] [nM] | also measured
AUAACACAUGAGGAUCACCCAUGUAAGGAUAUAGUAGCAAUGGAAAGAAAUCUAUCCUCUAGAAGGUACACGGC | 18.5 | 15.3 | –
ACACACAUGAGGAUCACCCAUGUCUAUAUACGAGGACCGGUACGGCCGCCACUCGUGAGAUCGCGAGAGACAGCUUUGGGCUAGU | – | – | apparent Kd [3]: 14.6 nM; apparent Kd [4]: 19.2 nM
AUUAACAUGAGGAUCACCCAUGUUUGUCUCCGAGGACCGGUACGGCCGCCACUCGCAGGUUGGAGUCGCUAUAUGGGCGUUCACU | – | – | apparent Kd [3]: 44.6 nM; apparent Kd [4]: 34.9 nM
ACGCGUUCACAGAAGGCCUACAAAAUUACAUUAGGAGGAUAUGUUACAUGAGGAUCACCCAUGUCAUGGCUGUGUCUCGGUAUC | 30.8 | 41.4 | –
UAAUCCAACUCGUAAUGACAUGAGGAUCACCCAUGUGAGCGUGAGGAUAUUGUAAGCUAGGAGGUCAAGAAGGCACGCCAGGAG | 9.1 | 10 | –
UAGUAUGGCACAGGAUAUACAAUUAAUAUGCGGGUAGAAGGGUGGUAUCGACAUGAGGAUCACCCAUGUUAGGAAGAAACACAC | – | – | apparent Kd [5]: 134 nM; apparent Kd [6]: 78.2 nM
ACUCCACAUGAGGAUCACCCAUGUUAUAAGUAGGUAGGAUAUCACACAAACUUACAUGGAUGAGAAGGACCGGUCC | – | – | apparent Kd [5]: 328 nM; apparent Kd [6]: 210 nM
UUUGCAGUCGAGAAGGCAAACACAUGAGGAUCACCCAUGUAGACGAGGUAUGUUAUUUCGGGAGUUGAGGAUAUCGUGGUAGGU | – | – | apparent Kd [5]: 27.8 nM; apparent Kd [6]: 13.8 nM
AAGUCGCAAGGAUAUACAGUAAGGGUUCGGAUGGGAAGCUUACAUGAGGAUCACCCAUGUAGAAGGUGCAUUCA | 26.9 | 31.4 | –
ACGGCAUGGAAGAAGGAGUACAUGAGGAUCACCCAUGUAGGGUAGCGCGUCCACAUCCAAUAAGACUAGGAUAUUCUUGCAGAU | 39.8 | 83.2 | –
AUAUCUUCCACGGCCGCCACUGAAUGGUGCCCAAGGUCGAUCGCAGACAUGAGGAUCACCCAUGUCAGGACCGGGUGGUACUACG | – | – | apparent Kd [7]: 14.7 nM; apparent Kd [8]: 33 nM
GCUUUAUUAGGAUAUGUAACCGUUAACAUGAGGAUCACCCAUGUUGAUUCUCAAGAGACCACAGAAGGAAUAAAAG | 289 | 240 | –
GAACAAUGCCUAGGAUAUCUUACGAUUGAAAACAGAGAAGGAGGGACCGAACAUGAGGAUCACCCAUGUAGAUGUGGGACGUGG | 77.2 | 84.5 | –
CCAGGUUGAAUAGGAUAUCGAGUCCGUCACAUGAGGAUCACCCAUGUAUGCCAAGCUAGAGCGUGCGAGAAGGAUUAGGCCAUC | – | – | apparent Kd [6]: 15.5 nM
CGUAUACAUGAGGAUCACCCAUGUACUCCCGUGUAAGGCGAGAAGGAUAUGUUCCCGGCUACUUAACAGAAGGUCUUGGCGCUU | 14.9 | 11.2 | –
AGCCCACAUGAGGAUCACCCAUGUACUUGGUCCUCAGGAUAUCUAGUUCCAUAUUACAAAAGAGAAGGGAGGAUUG | – | – | apparent Kd [5]: 110 nM; apparent Kd [6]: 14.6 nM
CCAAAGUAAGGAUAUCGAAGAACCACAACCGACGGAACGAACGAGAAGGUACAUGAGGAUCACCCAUGUGAUAG | 11.6 | 19.7 | –
AAAGAACAAGGAUAUACAUGAGGAUCACCCAUGUCACAGAUAGUAGAACCACAAGCAUGUAGAAGGUGAGUCUA | 11.5 | 9.61 | –
CGACAGCACAUAGGAUAUCAGCAAGAACUAACAUGAGGAUCACCCAUGUAUGGAUGAACAUAAAAUGAGAAGGAAGGCGAAUUA | – | – | apparent Kd [5]: 22.2 nM; apparent Kd [6]: 17.9 nM
AUACCACCUUCGGCCGCCACUAUGUAUGGGUUCCCAACGUUGAAGGACAUGAGGAUCACCCAUGUUAGGACCGGGAAAAGUGCCU | – | – | apparent Kd [7]: 87.9 nM; apparent Kd [8]: 161 nM
GAACCCAAGGUGAGGAUAUUCGAAGCAACAAAAGGGAAGAAGGCACAUGAGGAUCACCCAUGUAAGAAAGAUAA | 8.35 | 9.52 | –
ACUGCGCACGGGCUCCACAUGAGGAUCACCCAUGUUGAACUGAGAAGGGAAAGAAGAAACUACAUUCAGGAUAUCAUUUCACCA | 44.5 | 46.6 | –
GUGGGCUAGGAGAAGGACGAUCGAAGCCAUAUCGUAGGAUAUCCAUUAAGAUCCCGGACAUGAGGAUCACCCAUGUGGUGAUAG | 676 | 414 | –
ACAUAUUCCAGAGGAUAUUGUGGUAUCCAGUUAAGGAGAUCUUACAUGAGGAUCACCCAUGUGGACAAGAAGGCUGAACGCUCC | – | – | apparent Kd [5]: 21.6 nM; apparent Kd [6]: 14.7 nM
GUAGAGUCAGGAUAUGUCAACUGCUCUGUAAAGCUUGGUCGACAGAAGGGACAUGAGGAUCACCCAUGUGAAGG | 34.1 | 56.5 | –
UGAAAUUUGGAGAAGGGACGCACGUGGUAGUGGCUACAUGAGGAUCACCCAUGUUAAUUGAUCAGUCAGGAUAUCCGGUUGUUC | 18.1 | 22.1 | –

Source: the EternaBench riboswitch data
